CTSL1 counter = counter-screen for PFM18AAP inhibitors: inhibitors of F. hepatica cathepsin L1. recombinant F. hepatica cathepsin L1, Z-Leu-Arg-MCA fluorescence. inhibition, % at 5.96 µM. 300,000 compounds, 0.49% hits. AID 1906;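 active = inhibition above the mean of all tested compounds plus 3 SD, set per screening campaign, cut at about 17% in these data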;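 also: 0% = plate median of test compound wells and 100% = 1 µM Z-Phe-Ala-diazomethylketone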
NadD block = NadD (S. aureus) enzyme inhibition; purified NadD enzyme, colorimetric absorbance read-out; inhibition, % at 20 µM; 360,000 compounds, 0.78% hits; in the data active = inhibition above about 26%
PP1 counter = counter-screen for PP5 inhibitors: inhibitors of human PP1-alpha; inhibition, % at 6.7 µM; purified PP1alpha, OMFP fluorescence; 320,000 compounds, 0.9% hits; P62136;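 active = inhibition above the mean inhibition of all tested compounds plus 3 SD, computed separately for each screening campaign, cut at about 15% in these data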
Target sequence (P62136 whole entry, looked up): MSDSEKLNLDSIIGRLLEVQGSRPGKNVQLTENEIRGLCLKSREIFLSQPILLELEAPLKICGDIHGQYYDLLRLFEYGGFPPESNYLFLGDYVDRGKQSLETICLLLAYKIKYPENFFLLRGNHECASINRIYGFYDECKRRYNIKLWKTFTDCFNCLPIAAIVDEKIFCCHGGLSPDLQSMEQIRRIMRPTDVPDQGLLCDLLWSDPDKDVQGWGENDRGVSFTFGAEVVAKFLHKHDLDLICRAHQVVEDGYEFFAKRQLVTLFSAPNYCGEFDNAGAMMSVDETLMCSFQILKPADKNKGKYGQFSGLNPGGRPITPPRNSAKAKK
PP5 primary = inhibitors of human protein phosphatase 5 (PP5) | AID 1987 | 320,000 compounds, 0.18% hits | inhibition, % at 6.7 µM | purified PP5c, OMFP substrate fluorescence | P53041;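 active = inhibition above the campaign's mean inhibition across all tested compounds plus 3 SD, cut at about 9.5% in these data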;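 also: 0% = DMSO only and 100% = 100 µM cantharidin control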
HCV core dimer = blocks dimerization of HCV core protein. TR-FRET GST/Flag-core106 dimerization, 1536-well. 300,000 compounds, 0.33% hits. inhibition, % at 5 µM. AID 1899;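 active = inhibition above the mean of all tested compounds plus 3 SD, set per screening campaign, cut at about 45% in these data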
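Assay system: tagged HCV core106 pair (GST and Flag); medium: KF-containing HEPES buffer, pH 7.45, DTT, CHAPS, BSA; also added: Eu donor and XL665 acceptor anti-tag antibodies; dosing: 5 µM single dose; timing: compound-protein-antibody incubation 4 h at 22.5 °C; signal: TR-FRET 671 and 617 nm emission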
Myeloid diff 2 = compounds promoting myeloid differentiation | ER-HoxA9 myeloid progenitors, lysozyme-GFP differentiation, flow cytometry | 360,000 compounds, 1% hits | calls only at 10 µM;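 active = normalized GFP-positive differentiation at or above the plate's own cutoff, the solvent-only control mean plus 3 SD; inconclusive = no clear call, values can overlap the other calls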;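 also: cells exposed to compound for four days before flow analysis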
Active calls of the source: *; i = inactive; ? = inconclusive; . = no result given; + = active, no number. In the library only some 3.1% were active in any assay of this set; here they are far more common.

SMILES	CTSL1 counter	NadD block	PP1 counter	PP5 primary	HCV core dimer	Myeloid diff 2
O=C(CSc1nc(-c2ccccc2F)nc2nc[nH]c12)Nc1c(Cl)cc(Cl)cc1Cl	1	.	-3	-3	-7	.
CCOC(=O)CN1C=C(c2ccc3ccccc3n2)C(C[N+](=O)[O-])c2ccccc21 (stereo not given)	4	-1	6	5	4	+
O=C(NC1CCCCC1)c1ccc([N+](=O)[O-])o1	-4	-7	2	1	-7	+
O=C(NCCc1ccccc1)c1cccc(NC(=O)C2CC2)c1	.	-1	.	.	.	+
[O-][N+]1=c2ccc(Nc3ccccc3)cc2=NC12CCCCC2	20*	0	-7	7	-65	?
Cc1ccccc1OCCN1C(=O)C(=O)c2cccc(C)c21	7	-1	16*	1	12	?
N#CC1=C2N=C(N)c3ccccc3N2C2=C(C(=O)CCC2)C1c1ccc(F)cc1 (stereo not given)	-2	0	3	2	5	i
COc1ccc(CCn2c(C)ccc2C)cc1OC	-1	.	3	0	47*	.
O=C(CSc1nc2ccsc2c(=O)n1NC(=O)c1ccccc1)NCc1ccco1	-4	-1	1	-1	-5	i
Nc1ccc2nc(-c3ccccc3)[nH]c2c1	5	-1	-1	-1	-18	+
O=c1oc2c(O)c(O)cc3c(=O)oc4c(O)c(O)cc1c4c23	5	26	27*	0	6	i
Cc1cc(C(=O)N/N=C2\CC(=O)c3ccccc32)c(C)n1-c1ccc(F)cc1	2	31*	14	4	71*	i
COc1cccc(C(=O)Nc2ccc(N(C)C)cc2)c1OC	2	-3	-5	-1	-3	+
Cc1ccc2nc(N3C(=O)C(O)=C(C(=O)c4ccc(C)o4)C3c3ccco3)sc2c1 (stereo not given)	.	26	16*	5	.	i
COC(=O)c1cc2sccc2n1CC(=O)N1CCCc2ccccc21	2	-2	5	3	3	i
CNC(=O)c1ccsc1NC(=O)CS(=O)(=O)c1ccc(F)cc1	.	-2	.	.	.	i
c1ccc(-c2noc(-c3cccnc3)n2)nc1	-3	-2	-2	-7	1	+
Cc1nnc(NC(=O)CSc2nnc3c(n2)[nH]c2ccc(Br)cc23)s1	0	23	-2	2	8	i
Cc1c(C)c2cccnc2c2ncccc12	.	2	16*	5	.	.
CCN(CC)c1nc(N)c2c(N)n(-c3ccccc3C)c(=S)c(C#N)c2c1C#N	12	26	12	8	43	+
CCOCCn1ccc2c(OCC(=O)Nc3ccc(OC)cc3OC)cccc2c1=O	4	-13	-3	1	-8	+
CC(C)CCNC(=O)[C@H](CC(C)C)NC(=O)[C@H]1O[C@@H]1C(=O)O	111*	.	5	-2	6	.
CC(=O)c1ccc(S(=O)(=O)Nc2ccc(-c3ccc4nnc(C)n4n3)cc2)cc1	-2	2	7	5	58*	i
Cc1ccc(-c2ccc(/C=N/NC(N)=S)o2)cc1	12	9	-12	2	-4	i
Cc1cc2c(s1)c1cnn(-c3ccccc3)c(=O)c1n2C	.	-1	.	.	.	i
SMILES	CTSL1 counter	NadD block	PP1 counter	PP5 primary	HCV core dimer	Myeloid diff 2
Cc1cccnc1NC(=O)c1ccc(S(=O)(=O)N2CCC(C)CC2)cc1	6	-5	16*	0	2	i
O=C1CCCCN1CC(=O)N1CCCC(Nc2ccc(F)cc2)C1 (stereo not given)	-2	1	1	-2	-1	i
COc1ccc(-c2nnc(N3CCOCC3)c3ccccc23)cc1	19*	4	-9	4	-16	i
O=C(CCCc1ccccc1)Nc1nccs1	3	-3	-4	-1	-1	i
CCCN1C(=O)/C(=C/c2c(NCCCOC(C)C)nc3c(C)cccn3c2=O)SC1=S	3	2	-2	0	-1	+
CCn1c(/C=C/N(C(C)=O)c2ccccc2)[n+](CC)c2ccc(Cl)cc21	2	17	6	3	-15	i
COc1cc(OC)cc(-c2ncc3ccccn23)c1	-1	-1	2	4	-4	i
c1ccc2c(c1)NCC1CCCN21 (stereo not given)	-10	10	6	3	-23	+
CCc1cc2cc(C)ccc2nc1SCC(=O)N1CC(=O)Nc2ccccc21	1	1	-3	4	15	i
CCCCNC(=O)C1(C)CCN1C(=O)c1ccc2ccccc2n1 (stereo not given)	.	2	.	.	.	i
O=C(CN1CCN(c2ccccc2)CC1)N1CCN(c2ccccc2)CC1	-2	-6	-5	7	-2	i
COc1ccccc1CNC(=O)CSc1ccc(-c2ccccn2)nn1	1	-1	-7	-1	56*	i
O=C(Nc1nnc([C@@H]2C[C@H](O)[C@@H](CO)O2)s1)Nc1cccc(Cl)c1Cl	.	1	.	.	.	i
CCOC(=O)c1cnc(-n2nc(C)cc2C)nc1NCCO	3	-1	0	0	-3	i
O=C(CSc1nc(O)cc(=O)n1-c1ccccc1)Nc1ccc2c3c(cccc13)CC2	-3	9	16*	2	17	i
O=C1N(c2ccccc2C(F)(F)F)O[C@]1(c1ccccc1)C1CCCC1	.	3	-1	0	.	i
CN1C[C@@H]2[C@@H]3C(=O)N(Cc4ccccc4)C(=O)[C@@H]3[C@](Cc3ccccc3)(C1=O)N2C(=O)c1ccc(C(C)(C)C)cc1	.	5	.	.	.	i
CNC(=O)CSc1nc2ccccc2c(=O)n1CCc1ccccc1	-2	-26	-1	-3	9	i
O=C(CCCn1ncn2c(cc3occc32)c1=O)NCc1cccc(Cl)c1	-10	-4	-5	-3	5	?
Oc1c(Cl)cc(CN2CCOCC2)c2cccnc12	.	-5	-1	1	.	?
COc1ccc(NC(=O)CN(C)C(=O)c2cc(-c3ccco3)nc3ccccc23)cc1	-3	23	5	1	61*	i
CC1CCN(S(=O)(=O)c2ccc(NC(=O)Cc3cccs3)cc2)CC1	-7	-4	0	6	65*	i
O=C(Nc1ccc2nc(-c3ccco3)c(-c3ccco3)nc2c1)NC1CC1	.	28*	.	.	.	i
Cc1cc(NC(=O)CSc2c[nH]c3ccccc23)no1	2	-2	-3	-7	-16	i
N#CC(C#N)=NNc1ccc([N+](=O)[O-])cc1	24*	-3	-1	3	-5	i

Screening results: PubChem, several laboratories
